CHO parental Ca = signal in parental CHO cells, OX1R antagonist counter-screen; parental CHO-K1, ATP-induced calcium, Fluo-8 fluorescence; inhibition, % at 5.6 µM; actives 0.63% (n = 330,000);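 active = inhibition above that plate's mean sample inhibition plus 3 SD, cut at about 26% in these data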;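 also: 0% = ATP-challenged DMSO wells and 100% = DMSO wells without ATP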
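Test system: untransfected parental CHO cell line. Compound: one dose, 5.6 µM nominal. Detection: intracellular calcium via Fluo-8 no-wash fluorescent dye. Measure: % inhibition. Benchmarks: ATP-challenged DMSO wells low, unchallenged DMSO wells high.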
TAAR1 agonist = agonists of human TAAR1 | Q96RJ0 | CHO RD-HGA16 TAAR1, Fluo-8 calcium fluorescence; vehicle wells 0%, saturating PEA agonist 100% | activation, % at 3 µM | actives 0.99% (n = 360,000);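 active = activation above the mean activation of all test compounds in the run plus 3 SD, cut at about 38% in these data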
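System: CHO RD-HGA16 cells carrying human TAAR1 plus Gα16; Incubation: 17-24 h seeding, 75 min 37 °C dye, 30 min RT; Measured by: Fluo-8 fluorescence, 5 s baseline then 140 s kinetic read; Control set: DMSO and PEA EC100; Replication: single well for each compound.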
OX1R antag-1 = antagonists of human orexin 1 receptor (OX1R) | O43613 | OX1R-expressing cells, FRET antagonist read-out | inhibition, % at 6.6 µM | actives 1.8% (n = 330,000) | AID 485270; in the data active = inhibition mostly above about 38%, no sharp cut-off; inactive = mostly below about 40%;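 also: 0% = agonist challenge alone and 100% = reference antagonist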
Target sequence (O43613 whole entry, looked up): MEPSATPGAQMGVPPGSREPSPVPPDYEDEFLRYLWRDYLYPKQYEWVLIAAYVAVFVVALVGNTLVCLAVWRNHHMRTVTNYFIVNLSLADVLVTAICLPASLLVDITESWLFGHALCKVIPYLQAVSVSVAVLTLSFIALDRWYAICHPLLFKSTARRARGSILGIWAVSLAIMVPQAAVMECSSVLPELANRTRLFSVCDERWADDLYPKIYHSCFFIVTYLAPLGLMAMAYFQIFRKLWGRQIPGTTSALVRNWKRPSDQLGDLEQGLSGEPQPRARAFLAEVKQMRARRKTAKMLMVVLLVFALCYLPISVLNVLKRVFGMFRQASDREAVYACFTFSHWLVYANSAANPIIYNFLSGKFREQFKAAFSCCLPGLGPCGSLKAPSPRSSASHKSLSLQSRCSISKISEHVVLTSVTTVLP
OX1R antag-2 = blocks the human orexin 1 receptor | O43613 | inhibition, % at 5 µM | AID 434989 | actives 0.43% (n = 330,000) | CHO/OX1R cells, Fluo-8 calcium fluorescence, orexin A;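 active = inhibition above its plate's threshold, mean inhibition of all tested compounds on the plate plus 3 SD, cut at about 37% in these data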;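 also: 0% = orexin A challenge wells and 100% = SB-334867-A antagonist wells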
TAAR1 antagonist = human TAAR1 antagonism. actives 1.5% (n = 360,000). CHO RD-HGA16 TAAR1, Fluo-8 calcium fluorescence, antagonist. inhibition, % at 3 µM. Q96RJ0;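 active = inhibition above a per-plate cutoff, the mean inhibition of test compounds on that plate plus 3 SD, cut at about 49% in these data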;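 also: 0% = DMSO plus EC80 beta-PEA response and 100% = DMSO alone without agonist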
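Test system – hTAAR1-expressing CHO RD-HGA16 cells, Gα16-coupled · Also added – β-PEA at EC80 concentration, post-compound challenge · Compound – 3 µM, single point · Incubation – dye loading 75 min at 37 °C, then 30 min room temperature · Measured by – Fluo-8 intracellular calcium dye fluorescence, real-time kinetic reads · Benchmarks – vehicle and agonist controls · Replicates – singlicate, one well per test compound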
TAAR1 nonsel count = counter-screen for TAAR1 antagonists: nonselective antagonists | shares compounds with TAAR1 antagonist | AID 651780 | inhibition, % at 3 µM | counterscreen cell line, calcium fluorescence, antagonist mode | actives 77% (n = 2,400); in the data active = inhibition above about 22%;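 also: CHO-Ga16 host cells stimulated with ATP at an EC80 level; 0% = agonist EC80 plus vehicle and 100% = vehicle without agonist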
TAAR1 antag conf = confirmation of human TAAR1 antagonists; actives 40% (n = 2,400); inhibition, % at 3 µM; shares compounds with TAAR1 antagonist; AID 651785; TAAR1-expressing cells, fluorescence antagonist read-out; in the data active = inhibition above about 49%;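 also: CHO-Ga16 host cells challenged with agonist PEA near its EC80; 0% = agonist at EC80 plus vehicle and 100% = vehicle with no agonist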
Ga16 nonsel ag = counter-screen for TAAR1 antagonists: nonselective Ga16 agonists. shares compounds with TAAR1 antagonist. Ga16-expressing cells, calcium fluorescence, agonist counterscreen. activation, % at 3 µM. actives 18% (n = 2,400); in the data active = activation above about 12%;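 also: 0% = vehicle wells and 100% = saturating stimulus response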
TAAR1 ag count = counter-screen for human TAAR1 antagonists: TAAR1 agonists | shares compounds with TAAR1 antagonist | actives 2% (n = 2,400) | activation, % at 3 µM | hTAAR1 cell line, fluorescence activation, agonist mode; in the data active = activation above about 37%;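 also: CHO cells stably expressing TAAR1 with calcium dye readout; 0% = DMSO vehicle and 100% = full agonist response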
* hit, by the source's call; x = no result given. In the library only some 4% were active in any assay of this set; here they are far more common.

SMILES	CHO parental Ca	TAAR1 agonist	OX1R antag-1	OX1R antag-2	TAAR1 antagonist	TAAR1 nonsel count	TAAR1 antag conf	Ga16 nonsel ag	TAAR1 ag count
C=CCOc1ccc(/C=C/C(=O)OCC(=O)NCc2cccs2)cc1	-10	22	10	-20	52*	29*	40	9	24
COc1ccc(/C=C2\SC(=S)N(c3cccnc3)C2=O)cc1	-1	0	20	-22	-7	x	x	x	x
CCN1C(=O)C(CC(=O)Nc2ccc(OC)cc2)N(CCc2ccccc2)C1=S (stereo not given)	-12	9	11	-14	43	x	x	x	x
CC1CCCN(c2ccc(C(=O)Nc3ccc4c(c3)OCO4)cc2[N+](=O)[O-])C1 (stereo not given)	-26	0	58	6	70*	25*	73*	7	8
Cc1ncsc1CCOC(=O)c1cccnc1	0	7	9	-2	0	x	x	x	x
O=C(CCc1nc2ccccc2c(=O)[nH]1)N1CCN(S(=O)(=O)c2ccc(Cl)c(C(F)(F)F)c2)CC1	-3	17	19	-14	62*	39*	50*	16*	14
Cc1cc(OCC(=O)Nc2ccc(N3CCN(C(=O)c4ccco4)CC3)cc2)cc(C)c1Cl	-13	34	5	-5	86*	51*	71*	18*	18
Cn1nc(C(C)(C)C)c([N+](=O)[O-])c1C(=O)Nc1cccc2ccccc12	-22	5	21	-34	56*	22*	34	5	4
O=C(NCc1ccc(F)cc1)C(c1ccco1)N(C(=O)c1csnn1)c1ccccc1 (stereo not given)	-8	4	17	-19	13	x	x	x	x
COc1cc2c(-c3ccccc3)c(C)oc2cc1/C=N/NC(N)=S	14	-4	48	6	103*	17	10	5	14
COc1ccccc1N1CCN(C(=O)c2ccc(-c3nc4ccccc4s3)o2)CC1	-29	2	10	-15	54*	22*	35	3	-1
Cn1c(SCC(=O)NC2CCCCC2)nnc1-c1cc2cc(Cl)ccc2o1	12	-1	8	-13	0	x	x	x	x
CCCCn1c(NC(C)=O)c(C#N)c2nc3ccccc3nc21	-14	17	24	-21	2	x	x	x	x
CC(C)OCCCNC(=O)c1cc(-c2cccs2)nc2ccccc12	-14	17	9	-26	57*	31*	49	7	11
CC(=O)c1cccc(OCC(=O)Nc2ccccc2N2CCOCC2)c1	-21	10	5	-11	51*	19	38	7	7
COc1ccc(C(=O)NCCc2c[nH]c3ccccc23)cc1[N+](=O)[O-]	1	15	0	-18	63*	27*	48	11	9
O=C(CS(=O)(=O)c1ccc(Cl)cc1)Nc1nccs1	x	2	x	x	-21	x	x	x	x
C[C@H](CO)N1C[C@H](C)[C@@H](CN(C)C(=O)Nc2ccc(-c3cccs3)cc2)OCc2cn(nn2)CCCC1=O	x	0	x	x	8	x	x	x	x
COc1ccc(S(N)(=O)=O)cc1C(=O)N1CCCC1	-6	0	20	-7	5	x	x	x	x
COc1ccc(C(=O)Nc2nc(CC(=O)NCCc3ccccc3OC)cs2)cc1	-26	11	37	-36	57*	27*	44	7	5
COc1ccccc1N(C)S(=O)(=O)c1ccc(C(=O)Nc2cccc(Br)c2)cc1	8	6	20	24	70*	36*	38	7	2
O=C1NC(c2ccccc2)c2c(-c3ccccc3)n[nH]c21 (stereo not given)	x	1	x	x	-4	x	x	x	x
COc1cc(CNc2ncnc3c2[nH]c2ccc(C)cc23)cc(OC)c1	3	3	12	-13	8	x	x	x	x
Cc1ccc(N(CC(=O)NCc2ccccc2)S(=O)(=O)c2c(C)noc2C)cc1	-37	-1	39	-16	-12	x	x	x	x
CC(C)(C)c1ccc(-c2nc(-c3ccncc3)no2)cc1	0	-3	15	-16	106*	15	19	13*	26
SMILES	CHO parental Ca	TAAR1 agonist	OX1R antag-1	OX1R antag-2	TAAR1 antagonist	TAAR1 nonsel count	TAAR1 antag conf	Ga16 nonsel ag	TAAR1 ag count
CC1CCCCC1NC(=O)COC(=O)CNC(=O)c1cccc(F)c1 (stereo not given)	-4	18	2	-3	5	x	x	x	x
O=C(Nc1cccc(NC(=O)c2cncc(Br)c2)c1)c1cncc(Br)c1	-10	33	9	-7	67*	29*	52*	17*	15
CCCc1cc(=O)[nH]c(Nc2ccc(O)cc2)n1	-1	8	11	-5	-14	x	x	x	x
O=C(NCc1ccccc1)C(c1ccccc1)N(C(=O)c1csnn1)c1ccccc1 (stereo not given)	-16	11	19	-15	62*	27*	49*	7	5
COc1ccc(C)cc1NCC(=O)Nc1ccc(C(C)(C)C)cc1	-14	-2	8	-21	-1	x	x	x	x
COC(=O)[C@H](CCSC)NC(=O)NCc1cccs1	-7	12	8	7	107*	-5	0	0	-2
COc1ccc2c(c1)[C@@H](NC(=O)c1ccncc1)[C@@H]1Cc3ccccc3[C@H]21	x	0	x	x	-9	x	x	x	x
CCn1c(O)c(/C=C2\C=NN=C2c2ccccc2)sc1=S	-37	4	25	-15	19	x	x	x	x
O=C(NCCCO)Nc1ccc2nc(-c3ccco3)c(-c3ccco3)nc2c1	1	x	29	-9	x	x	x	x	x
O=C(CN1CCN(S(=O)(=O)c2ccc(F)c(F)c2)CC1)Nc1ccccc1C(=O)NC1CC1	-22	14	5	-22	49*	22*	35	5	11
CC(CCc1ccccc1)NC(=O)CN1C(=O)NC2(CCCCC2)C1=O (stereo not given)	-3	6	10	-13	-8	x	x	x	x
CCc1ccc(OCCNC(=O)c2ccccc2SCc2ccc(F)cc2)cc1	8	15	8	-33	54*	26*	36	3	2

From PubChem
